Consider nine compounds from PMC3963287 (Bioorganic & medicinal chemistry letters, 2014).

In data set [1] the test system is ACSL in bEND3 brain endothelial cells. Briefly: In situ [14C]-palmitate incorporation into extractable lipids of bEND3 cells. In kind it is cell-based. The following applies: for Inhibition of [14C]-palmitate incorporation into extractable lipids: compounds at 15 μM, Figure 3A; for Potency ratio (rank order) for inhibition of [14C]-palmitate incorporation into extractable lipids: triacsin C at 1.5 μM, all other compounds at 15 μM. The gist of the method:
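bEND3 brain endothelial cells incubated with [14C]-palmitate, with test compounds at 15 μM or the reference ACSL inhibitor at 1.5 μM. Radioactivity measured in extractable lipid (fmoles [14C]-palmitate/μg lipid), aqueous fraction and media; total recovery summed from lipid, aqueous and media. Compared to untreated controls by one-way ANOVA with Dunnett's t test; n = 3–9 independent experiments.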

In another data set the test system is rotavirus. The following applies: cited from earlier work.
The subject of data set [2] is long chain fatty acyl-CoA synthetase (ACSL). Briefly: Inhibition of ACSL activity in solubilized brain endothelial bEND3 cells. In kind it is biochemical.
In data set [3] the test system is leukocyte recruitment (rolling, adhesion, extravasation). The data set is described as follows: L-NAME induced leukocyte recruitment in post-capillary venules of the mesentery. The format is in vivo. As to conditions: 120 minutes; for Inhibition of leukocyte rolling, adhesion and extravasation: 5 or 50 μM compound 1, 50 μM compound 9.
Data set [4] shares this test system. As to conditions: 5μM; cited from earlier work.
The conditions of data set [5]: aqueous; no reference given; cited from earlier work.

On to `CCC/C=C/C/C=C/C=C/CNc1ccc(C(=O)O)cc1` [Compound 1], for which the “Inhibition of [14C]-palmitate incorporation into extractable lipids” value in data set [1] was “significant inhibition”. Moreover, in data set [1], the “Potency ratio (rank order) for inhibition of [14C]-palmitate incorporation into extractable lipids” value is “triacsin C > 3 > 1 > 4 > 9 = 7 > 2”. Further, in the data set on rotavirus, the “Potency relative to triacsin C as inhibitor of rotavirus replication” value is recorded as “at least twice as potent as triacsin C”. Besides, the “Potency relative to triacsin C in the ACSL assay” value in data set [2] was “one-tenth as potent as triacsin C”. Also, the “Rolling, adhesion and extravasation rates / recruitment” value in data set [3] (5 μM) is on record as “inhibited the recruitment to about half the extent as at 50 μm”; in data set [3] (50 μM), “not different from each other nor were they different from vehicle alone”. In addition, the “Inhibition of leukocyte rolling, adhesion and extravasation” value in data set [3] is “significantly inhibited rolling, adhesion, and extravasation”.

In the case of `CCC/C=C/C/C=C/C=N/N1CCCS1(=O)=O` [Compound 2], the “Potency ratio (rank order) for inhibition of [14C]-palmitate incorporation into extractable lipids” value in data set [1] is “triacsin C > 3 > 1 > 4 > 9 = 7 > 2”. Also, the “Folds less active compared with compound 3” value in data set [2] was > 30 folds.

In the case of `C=CCCCCCCCCCNc1ccc(C(=O)O)cc1` [Compound 3], in data set [1], the “Inhibition of [14C]-palmitate incorporation into extractable lipids” value was “significant inhibition” and the “Potency ratio (rank order) for inhibition of [14C]-palmitate incorporation into extractable lipids” value is reported as “triacsin C > 3 > 1 > 4 > 9 = 7 > 2”.

As to `C=CCCCCCCCCCNc1ccc(C(=O)O)c(O)c1` [Compound 4], in data set [1], the “Inhibition of [14C]-palmitate incorporation into extractable lipids” value was “significant inhibition” and the “Potency ratio (rank order) for inhibition of [14C]-palmitate incorporation into extractable lipids” value is reported as “triacsin C > 3 > 1 > 4 > 9 = 7 > 2”.

For `CCC/C=C/C/C=C/CN(O)/N=N/c1ccc(C(=O)O)cc1` [Compound 7], in data set [1], the “Inhibition of [14C]-palmitate incorporation into extractable lipids” value was “significant inhibition” and the “Potency ratio (rank order) for inhibition of [14C]-palmitate incorporation into extractable lipids” value was “triacsin C > 3 > 1 > 4 > 9 = 7 > 2”.

Take `CCC/C=C/C/C=C/C=C/CNN1CCCS1(=O)=O` [Compound 8]: the “Folds less active compared with compound 3” value in data set [2] is given as > 30 folds.

For `C=CCCCCCCCCCNO` [Compound 9], in data set [1], the “Inhibition of [14C]-palmitate incorporation into extractable lipids” value was “significant inhibition” and the “Potency ratio (rank order) for inhibition of [14C]-palmitate incorporation into extractable lipids” value is given as “triacsin C > 3 > 1 > 4 > 9 = 7 > 2”. Besides, the “Rolling, adhesion and extravasation rates / recruitment” value in data set [3] (50 μM) was “about as effective as compound 1 at 5 μM”. The “Inhibition of leukocyte rolling, adhesion and extravasation” value in data set [3] is “significantly inhibited rolling, adhesion, and extravasation”.

With `CCC/C=C/C/C=C/C=C/C=N/NN=O` [Triacsin C, reference compound], the “Neutrophil recruitment in a model of ischemia” value in data set [4] was “virtually abolished neutrophil recruitment”. For the same compound, the “Potency ratio (rank order) for inhibition of [14C]-palmitate incorporation into extractable lipids” value in data set [1] is “triacsin C > 3 > 1 > 4 > 9 = 7 > 2”. The “Times more potent than compound 3” value in data set [2] is “about 10 times”. For the same compound, in data set [3] (5 μM), the “Rolling, adhesion and extravasation rates / recruitment” value was “not different from each other nor were they different from vehicle alone”.

With `CCCCCCCCCCCCCCCC(=O)SCCNC(=O)CCNC(=O)[C@H](O)C(C)(C)COP(=O)(O)OP(=O)(O)OC[C@H]1O[C@@H](n2cnc3c(N)ncnc32)[C@H](O)[C@@H]1OP(=O)(O)O` [palmitoyl CoA], the Water solubility entry in data set [5] is listed as “about 1.74 g/L”.
